Experimental data from ChEMBL document CHEMBL5316281, “Trojan Horse Siderophore Conjugates Induce Pseudomonas aeruginosa Suicide and Qualify the TonB Protein as a Novel Antibiotic Target” (2023).
Activity calls are given as the source filed them. The calls are words filed in the database; no cut-off is given here. Where a SMILES comes first, the peptide text is derived from it. [ ]: non-standard residue; d: D form. The star is where a group is joined. X6 = CC(=O)Oc1cccc(C(=O)NCc2cc(CNC(=O)c3cccc(OC(C)=O)c3OC(C)=O)c(NC(=O)CCCc3cn(CCOCCOCCOCCOCCOCCOCCOCCOCCNC(=O)COCC(=O)*)nn3)c(CNC(=O)c3cccc(OC(C)=O)c3OC(C)=O)c2)c1OC(C)=O; X1 = O=C(COCC(=O)*)NCCOCCOCCOCCOCCOCCOCCOCCOCCn1cc(CCCC(=O)Nc2c(CNC(=O)c3cccc(O)c3O)cc(CNC(=O)c3cccc(O)c3O)cc2CNC(=O)c2cccc(O)c2O)nn1; X5 = O=C(CCSSCCC(=O)*)NCCOCCOCCOCCOCCOCCn1cc(CCCC(=O)Nc2c(CNC(=O)c3cccc(O)c3O)cc(CNC(=O)c3cccc(O)c3O)cc2CNC(=O)c2cccc(O)c2O)nn1; Benzoyl(2,3-diOH) = O=C(c1cccc(O)c1O)*

How the values were obtained:
Pseudomonas aeruginosa [1] = assay: Antimicrobial activity against Pseudomonas aeruginosa PAO1 assessed as inhibition of bacterial growth in presence of iron-depleted CAA medium; format: functional, organism-based
Pseudomonas aeruginosa [2] = assay: Antimicrobial activity against Pseudomonas aeruginosa harboring deltapvdF-deltapchA mutant assessed as inhibition of bacterial growth by measuring minimal inhibitory concentration incubated for 24 hrs in presence of iron-depleted CAA medium; format: functional
Pseudomonas aeruginosa [3] = assay: Antimicrobial activity against Pseudomonas aeruginosa harboring deltapvdF-deltapchA mutant assessed as inhibition of bacterial growth by measuring minimal inhibitory concentration incubated for 48 hrs in presence of iron-depleted CAA medium; format: functional
Pseudomonas aeruginosa [4] = assay: Antimicrobial activity against Pseudomonas aeruginosa harboring deltapvdF-deltapchA mutant assessed as increase in pfeA transcription level at 10 uM incubated for 8 hrs in presence of iron-depleted CAA medium by qRT-PCR analysis; format: functional, organism-based
How it was run: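 Cells grown in CAA medium for 8 h at 30 °C with vigorous shaking, with or without 10 μM compound; 2.5 x 10⁸ cells stabilized in two volumes RNAprotect; RNA processed per earlier protocol; RT-qPCR with primer efficiencies from serially diluted genomic DNA; double ΔCT analysis.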

Compound: CC[C@H](C)[C@H](NC(=O)[C@H](CCSC)NC(=O)[C@@H](NC(=O)[C@H](C)NC(=O)CNC(=O)[C@H](CC(C)C)NC(=O)[C@H](CC(=O)O)NC(=O)[C@@H](NC(=O)COCC(=O)NCCOCCOCCOCCOCCOCCOCCOCCOCCn1cc(CCCC(=O)Nc2c(CNC(=O)c3cccc(O)c3O)cc(CNC(=O)c3cccc(O)c3O)cc2CNC(=O)c2cccc(O)c2O)nn1)C(C)C)[C@@H](C)O)C(=O)N[C@H](C(=O)N[C@@H](CO)C(=O)N[C@@H](CC(N)=O)C(=O)N[C@@H](CCCCN)C(N)=O)[C@@H](C)O (X1-VDLGATMITSNK-NH2)
- Activity (Pseudomonas aeruginosa [1]): inactive
- MIC (Pseudomonas aeruginosa [2]): > 64 µM
- MIC (Pseudomonas aeruginosa [3]): > 64 µM

Compound: CC[C@@H](C)[C@@H](NC(=O)[C@H](NC(=O)c1cccc(O)c1O)C(C)C)C(=O)N[C@H](CCC(=O)O)C(=O)N[C@H](CC(C)C)C(=O)NCC(=O)N[C@H](CCC(=O)O)C(=O)N[C@H](CCC(N)=O)C(=O)N[C@@H](C(=O)N[C@@H](C(=O)N[C@@H](C(=O)N[C@H](C)C(=O)N[C@@H](C(=O)N[C@H](C)C(=O)N[C@H](CCC(N)=O)C(=O)N[C@H](CCC(=O)O)C(=O)N[C@H](CCC(=O)O)C(=O)N[C@@H](C(=O)N[C@H](CCCCN)C(=O)N[C@H](CCC(N)=O)C(=O)N[C@H](CCCCN)C(N)=O)[C@H](C)O)[C@H](C)O)C(C)C)C(C)C)[C@H](C)O ({Benzoyl(2,3-diOH)}-[dV][dI][dE][dL]G[dE][dQ][dT][dV][dV][dA][dT][dA][dQ][dE][dE][dT][dK][dQ][dK]-NH2)
- Activity (Pseudomonas aeruginosa [1]): inactive
- MIC (Pseudomonas aeruginosa [2]): > 64 µM
- MIC (Pseudomonas aeruginosa [3]): > 64 µM

Compound: H-VDLGATMITSNK-NH2
- Activity (Pseudomonas aeruginosa [1]): inactive
- Activity (Pseudomonas aeruginosa [4]): inactive

Compound: CC[C@H](C)[C@H](NC(=O)[C@@H](NC(=O)c1cccc(O)c1O)C(C)C)C(=O)N[C@@H](CCC(=O)O)C(=O)N[C@@H](CC(C)C)C(=O)NCC(=O)N[C@@H](CCC(=O)O)C(=O)N[C@@H](CCC(N)=O)C(=O)N[C@H](C(=O)N[C@H](C(=O)N[C@H](C(=O)N[C@@H](C)C(=O)N[C@H](C(=O)N[C@@H](C)C(=O)N[C@@H](CCC(N)=O)C(=O)N[C@@H](CCC(=O)O)C(=O)N[C@@H](CCC(=O)O)C(=O)N[C@H](C(=O)N[C@@H](CCCCN)C(=O)N[C@@H](CCC(N)=O)C(=O)N[C@@H](CCCCN)C(N)=O)[C@@H](C)O)[C@@H](C)O)C(C)C)C(C)C)[C@@H](C)O ({Benzoyl(2,3-diOH)}-VIELGEQTVVATAQEETKQK-NH2)
- Activity (Pseudomonas aeruginosa [1]): inactive
- MIC (Pseudomonas aeruginosa [2]): > 64 µM
- MIC (Pseudomonas aeruginosa [3]): > 64 µM

Compound: CC[C@H](C)[C@H](NC(=O)[C@@H](N)C(C)C)C(=O)N[C@@H](CCC(=O)O)C(=O)N[C@@H](CC(C)C)C(=O)NCC(=O)N[C@@H](CCC(=O)O)C(=O)N[C@@H](CCC(N)=O)C(=O)N[C@H](C(=O)N[C@H](C(=O)N[C@H](C(=O)N[C@@H](C)C(=O)N[C@H](C(=O)N[C@@H](C)C(=O)N[C@@H](CCC(N)=O)C(=O)N[C@@H](CCC(=O)O)C(=O)N[C@@H](CCC(=O)O)C(=O)N[C@H](C(=O)N[C@@H](CCCCN)C(=O)N[C@@H](CCC(N)=O)C(=O)N[C@@H](CCCCNC(=O)COCC(=O)NCCOCCOCCOCCOCCOCCOCCOCCOCCn1cc(CCCC(=O)Nc2c(CNC(=O)c3cccc(OC(C)=O)c3OC(C)=O)cc(CNC(=O)c3cccc(OC(C)=O)c3OC(C)=O)cc2CNC(=O)c2cccc(OC(C)=O)c2OC(C)=O)nn1)C(N)=O)[C@@H](C)O)[C@@H](C)O)C(C)C)C(C)C)[C@@H](C)O (H-VIELGEQTVVATAQEETKQK(X6)-NH2)
- Activity (Pseudomonas aeruginosa [1]): inactive
- MIC (Pseudomonas aeruginosa [2]): > 64 µM
- MIC (Pseudomonas aeruginosa [3]): > 64 µM

Compound: CC[C@H](C)[C@H](NC(=O)[C@H](CCSC)NC(=O)[C@@H](NC(=O)[C@H](C)NC(=O)CNC(=O)[C@H](CC(C)C)NC(=O)[C@H](CC(=O)O)NC(=O)[C@@H](NC(=O)[C@H](CO)NC(=O)[C@H](CO)NC(=O)[C@H](CC(=O)O)NC(=O)c1cccc(O)c1O)C(C)C)[C@@H](C)O)C(=O)N[C@H](C(=O)N[C@@H](CO)C(=O)N[C@@H](CC(N)=O)C(=O)N[C@@H](CCC(N)=O)C(=O)N[C@@H](CC(C)C)C(=O)NCC(=O)N[C@H](C(=O)N[C@H](C(=O)N[C@@H](CCCCN)C(N)=O)[C@@H](C)CC)[C@@H](C)O)[C@@H](C)O
- Activity (Pseudomonas aeruginosa [1]): inactive
- MIC (Pseudomonas aeruginosa [2]): > 64 µM
- MIC (Pseudomonas aeruginosa [3]): > 64 µM

Compound: CSCC[C@H](NC(=O)[C@H](CCC(N)=O)NC(=O)[C@@H](NC(=O)[C@H](CC(C)C)NC(=O)[C@H](CC(=O)O)NC(=O)[C@H](CC(=O)O)NC(=O)COCC(=O)NCCOCCOCCOCCOCCOCCOCCOCCOCCn1cc(CCCC(=O)Nc2c(CNC(=O)c3cccc(O)c3O)cc(CNC(=O)c3cccc(O)c3O)cc2CNC(=O)c2cccc(O)c2O)nn1)C(C)C)C(=O)N[C@@H](CO)C(=O)N1CCC[C@H]1C(=O)N[C@@H](CO)C(=O)N[C@H](C(=O)N[C@@H](CCCCN)C(N)=O)C(C)C (X1-DDLVQMSPSVK-NH2)
- Activity (Pseudomonas aeruginosa [1]): inactive
- MIC (Pseudomonas aeruginosa [2]): > 64 µM
- MIC (Pseudomonas aeruginosa [3]): > 64 µM

Compound: H-DDLVQMSPSVK-NH2
- Activity (Pseudomonas aeruginosa [1]): inactive
- Activity (Pseudomonas aeruginosa [4]): inactive

Compound: CN[C@@H]1[C@@H](O)[C@@H](O[C@@H]2[C@@H](O)[C@H](O[C@H]3O[C@H](C(C)N)CC[C@H]3N)[C@@H](N)C[C@H]2N)OC[C@]1(C)O (some centres not stated) [GENTAMICIN C2]
- Activity (Pseudomonas aeruginosa [1]): inactive
- MIC (Pseudomonas aeruginosa [2]): 1 µM
- MIC (Pseudomonas aeruginosa [3]): 4 µM

Compound: CC[C@@H](C)[C@@H](NC(=O)[C@@H](CCSC)NC(=O)[C@H](NC(=O)[C@@H](C)NC(=O)CNC(=O)[C@@H](CC(C)C)NC(=O)[C@@H](CC(=O)O)NC(=O)[C@H](NC(=O)[C@@H](CO)NC(=O)[C@@H](CO)NC(=O)[C@@H](CC(=O)O)NC(=O)c1cccc(O)c1O)C(C)C)[C@H](C)O)C(=O)N[C@@H](C(=O)N[C@H](CO)C(=O)N[C@H](CC(N)=O)C(=O)N[C@H](CCC(N)=O)C(=O)N[C@H](CC(C)C)C(=O)NCC(=O)N[C@@H](C(=O)N[C@@H](C(=O)N[C@H](CCCCN)C(N)=O)[C@H](C)CC)[C@H](C)O)[C@@H](C)O
- Activity (Pseudomonas aeruginosa [1]): inactive
- MIC (Pseudomonas aeruginosa [2]): > 64 µM
- MIC (Pseudomonas aeruginosa [3]): > 64 µM

Compound: CC[C@H](C)[C@H](NC(=O)[C@@H](N)C(C)C)C(=O)N[C@@H](CCC(=O)O)C(=O)N[C@@H](CC(C)C)C(=O)NCC(=O)N[C@@H](CCC(=O)O)C(=O)N[C@@H](CCC(N)=O)C(=O)N[C@H](C(=O)N[C@H](C(=O)N[C@H](C(=O)N[C@@H](C)C(=O)N[C@H](C(=O)N[C@@H](C)C(=O)N[C@@H](CCC(N)=O)C(=O)N[C@@H](CCC(=O)O)C(=O)N[C@@H](CCC(=O)O)C(=O)N[C@H](C(=O)N[C@@H](CCCCN)C(=O)N[C@@H](CCC(N)=O)C(=O)N[C@@H](CCCCNC(=O)c1cccc(O)c1O)C(N)=O)[C@@H](C)O)[C@@H](C)O)C(C)C)C(C)C)[C@@H](C)O (H-VIELGEQTVVATAQEETKQK(Benzoyl(2,3-diOH))-NH2)
- Activity (Pseudomonas aeruginosa [1]): inactive
- MIC (Pseudomonas aeruginosa [2]): > 64 µM
- MIC (Pseudomonas aeruginosa [3]): > 64 µM

Compound: CC[C@H](C)[C@H](NC(=O)[C@H](CCSC)NC(=O)[C@@H](NC(=O)[C@H](C)NC(=O)CNC(=O)[C@H](CC(C)C)NC(=O)[C@H](CC(=O)O)NC(=O)[C@@H](NC(=O)[C@H](CO)NC(=O)[C@H](CO)NC(=O)[C@@H](N)CC(=O)O)C(C)C)[C@@H](C)O)C(=O)N[C@H](C(=O)N[C@@H](CO)C(=O)N[C@@H](CC(N)=O)C(=O)N[C@@H](CCC(N)=O)C(=O)N[C@@H](CC(C)C)C(=O)NCC(=O)N[C@H](C(=O)N[C@H](C(=O)N[C@@H](CCCCNC(=O)c1cccc(O)c1O)C(N)=O)[C@@H](C)CC)[C@@H](C)O)[C@@H](C)O (H-DSSVDLGATMITSNQLGTIK(Benzoyl(2,3-diOH))-NH2)
- Activity (Pseudomonas aeruginosa [1]): inactive
- MIC (Pseudomonas aeruginosa [2]): > 64 µM
- MIC (Pseudomonas aeruginosa [3]): > 64 µM

Compound: H-GEQTVVATAQK-NH2
- Activity (Pseudomonas aeruginosa [1]): inactive
- Activity (Pseudomonas aeruginosa [4]): inactive

Compound: CC(C)[C@H](NC(=O)[C@@H](NC(=O)[C@@H](NC(=O)[C@H](CCC(N)=O)NC(=O)[C@H](CCC(=O)O)NC(=O)COCC(=O)NCCOCCOCCOCCOCCOCCOCCOCCOCCn1cc(CCCC(=O)Nc2c(CNC(=O)c3cccc(O)c3O)cc(CNC(=O)c3cccc(O)c3O)cc2CNC(=O)c2cccc(O)c2O)nn1)[C@@H](C)O)C(C)C)C(=O)N[C@@H](C)C(=O)N[C@H](C(=O)N[C@@H](C)C(=O)N[C@@H](CCC(N)=O)C(=O)N[C@@H](CCCCN)C(N)=O)[C@@H](C)O (X1-EQTVVATAQK-NH2)
- Activity (Pseudomonas aeruginosa [1]): inactive
- MIC (Pseudomonas aeruginosa [2]): > 64 µM
- MIC (Pseudomonas aeruginosa [3]): > 64 µM

Compound: CC[C@H](C)[C@H](NC(=O)[C@@H](N)C(C)C)C(=O)N[C@@H](CCC(=O)O)C(=O)N[C@@H](CC(C)C)C(=O)NCC(=O)N[C@@H](CCC(=O)O)C(=O)N[C@@H](CCC(N)=O)C(=O)N[C@H](C(=O)N[C@H](C(=O)N[C@H](C(=O)N[C@@H](C)C(=O)N[C@H](C(=O)N[C@@H](C)C(=O)N[C@@H](CCC(N)=O)C(=O)N[C@@H](CCC(=O)O)C(=O)N[C@@H](CCC(=O)O)C(=O)N[C@H](C(=O)N[C@@H](CCCCN)C(=O)N[C@@H](CCC(N)=O)C(=O)N[C@@H](CCCCNC(=O)CCSSCCC(=O)NCCOCCOCCOCCOCCOCCn1cc(CCCC(=O)Nc2c(CNC(=O)c3cccc(O)c3O)cc(CNC(=O)c3cccc(O)c3O)cc2CNC(=O)c2cccc(O)c2O)nn1)C(N)=O)[C@@H](C)O)[C@@H](C)O)C(C)C)C(C)C)[C@@H](C)O (H-VIELGEQTVVATAQEETKQK(X5)-NH2)
- Activity (Pseudomonas aeruginosa [1]): inactive
- MIC (Pseudomonas aeruginosa [2]): > 64 µM
- MIC (Pseudomonas aeruginosa [3]): > 64 µM
